Measurements reported in ChEMBL document CHEMBL4359895, “Discovery and biological evaluation of darolutamide derivatives as inhibitors and down-regulators of wild-type AR and the mutants” (Eur J Med Chem, 2019).
In brackets after ≈: the same amount, converted by molar mass. Activity calls are given as the source filed them. No cut-off for these calls is given here.

What was measured:
[1] = tested on: LNCaP; test: Antiproliferative activity against human LNCAP expressing AR assessed as reduction in cell viability incubated for 6 days by CCK-8 assay; assay type: functional, cell-based; settings: 144 h
Method in brief: (§1)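 Cell proliferation assay run on LNCaP/AR, VCaP, 22Rv1, PC-3 and L-02 cells, with PC-3 and L-02 serving as AR-independent toxicity controls. IC50 fitted in GraphPad Prism 5 as the mean of at least two experiments, each in duplicate. Deviations under 35%.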

[2] = tested on: VCaP; test: Antiproliferative activity against human VCaP expressing AR assessed as reduction in cell viability incubated for 6 days by CCK-8 assay; assay type: functional, cell-based; settings: 144 h; method in brief: as §1
[3] = tested on: CWR22R; test: Antiproliferative activity against human 22Rv1 expressing AR assessed as reduction in cell viability incubated for 6 days by CCK-8 assay; assay type: functional, cell-based; settings: 22Rv1, 144 h; method in brief: as §1
[4] = tested on: PC-3; test: Cytotoxicity against human PC3 assessed as reduction in cell viability incubated for 6 days by CCK-8 assay; assay type: cell-based; settings: PC-3, 144 h; method in brief: as §1
[5] = molecular target: T1, Androgen receptor (Homo sapiens) (UniProt P10275); test: Inhibition of AR in human HEK293 cells assessed as decrease in receptor transactivation at 10 uM incubated for 24 hrs by dual luciferase reporter gene assay; assay type: cell-based
T1 sequence (whole entry): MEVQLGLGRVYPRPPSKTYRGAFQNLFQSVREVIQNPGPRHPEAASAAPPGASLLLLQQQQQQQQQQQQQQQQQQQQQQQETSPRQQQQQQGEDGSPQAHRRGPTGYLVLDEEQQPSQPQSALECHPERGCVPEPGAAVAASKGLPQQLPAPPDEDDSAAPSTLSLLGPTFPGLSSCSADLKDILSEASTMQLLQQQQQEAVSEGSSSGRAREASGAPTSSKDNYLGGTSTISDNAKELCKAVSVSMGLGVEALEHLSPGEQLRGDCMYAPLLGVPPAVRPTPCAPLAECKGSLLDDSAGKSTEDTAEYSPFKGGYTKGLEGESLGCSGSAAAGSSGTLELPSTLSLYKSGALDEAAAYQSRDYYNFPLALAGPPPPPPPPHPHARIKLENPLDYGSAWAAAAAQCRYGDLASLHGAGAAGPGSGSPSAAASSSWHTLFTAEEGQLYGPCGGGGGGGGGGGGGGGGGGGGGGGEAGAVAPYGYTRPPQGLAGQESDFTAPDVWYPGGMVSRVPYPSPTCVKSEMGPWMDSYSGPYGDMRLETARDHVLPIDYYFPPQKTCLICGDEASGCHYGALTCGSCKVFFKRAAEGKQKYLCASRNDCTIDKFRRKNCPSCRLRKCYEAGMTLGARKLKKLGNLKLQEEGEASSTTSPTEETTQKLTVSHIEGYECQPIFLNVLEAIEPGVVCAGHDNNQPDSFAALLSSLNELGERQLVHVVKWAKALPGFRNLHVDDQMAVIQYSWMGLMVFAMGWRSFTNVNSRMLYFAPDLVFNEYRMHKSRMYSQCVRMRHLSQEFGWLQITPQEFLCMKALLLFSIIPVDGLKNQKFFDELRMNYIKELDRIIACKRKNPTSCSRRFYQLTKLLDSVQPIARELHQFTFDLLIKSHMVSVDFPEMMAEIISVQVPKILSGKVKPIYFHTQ
Method in brief: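 HEK 293 cells transiently co-transfected with wt-AR expression vector and an androgen-responsive luciferase reporter construct. Cells given 2 nM testosterone plus 10 µM test compound (final concentrations). Read-out by luciferase, mean ± SD, n = 3.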

[6] = tested on: L02; test: Cytotoxicity against human L02 assessed as reduction in cell viability incubated for 6 days by CCK-8 assay; assay type: cell-based; settings: L02, 144 h; method in brief: as §1
[7] = tested on: LNCaP; test: Inhibition of AR protein expression in human LNCAP cells at 20 uM incubated for 24 hrs by Western blot analysis; assay type: functional, cell-based
Method in brief: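 LNCaP cells treated with 20 µM compound or DMSO for 24 h. AR-full protein detected by western blot with tubulin as loading control, then quantified by ImageJ grayscale analysis.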

[8] = Solubility of compound in PBS incubated for 24 hrs by HPLC analysis; assay type: physicochemical
Method in brief: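 Solubility determined in PBS at 25 ℃ by the saturation shake-flask method. Quantified against calibration curves.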

[9] = Stability of compound in nutrient medium with fetal bovine serum and antibiotic incubated for 6 days by HPLC analysis; settings: 144 h
[10] = molecular target: Bromodomain-containing protein 4 (Homo sapiens) (UniProt O60885); test: Inhibition of BRD4 (unknown origin) by alpha-screen assay
[11] = tested on: VCaP; test: Antiproliferative activity against human VCaP expressing AR assessed as reduction in cell viability at 30 uM incubated for 6 days by CCK-8 assay relative to control; settings: 144 h, read-out: INH
[12] = tested on: VCaP; test: Antitumor activity against castration-resistant human VCaP cells xenografted in BALB/c mouse assessed as tumor growth inhibition at 30 mg/kg, po administered for 40 days; assay type: functional; settings: 960 h, read-out: TGI
Method in brief: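 Castration-resistant VCaP xenografts grown in male BALB/c nude mice. Animals dosed once daily for 40 days alongside a vehicle group. Tumor volume tracked over time, with tumor weights taken at end. Reported as tumor growth inhibition, mean ± SEM, N = 8-9 per group.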

Row | Compound | IC50 [1] [µM] | IC50 [2] [µM] | IC50 [3] [µM] | IC50 [4] [µM] | inhibition [5] | IC50 [6] [µM] | inhibition [7] | solubility at 24 h [8] [µM] | Stability [9] | inhibition [10] | inhibition at 30 µM [11] [%] | inhibition in vivo at 30 mg/kg [12] [%]
1 | CC(O)c1cccc(C(=O)N[C@@H](C)Cn2ccc(-c3ccc(C#N)c(Cl)c3)n2)c1 (stereo not given in full) | 2.28 | 0.9 | 20.1 | > 30 | Active | – | – | – | – | – | – | –
2 | C[C@@H](Cn1ccc(-c2ccc(C#N)c(Cl)c2)n1)Nc1ncnc2ccccc12 | 0.51 | 1.31 | 4.36 | > 30 | Active | 13 | Active | – | – | – | – | –
3 | CC(O)c1cc(C(=O)N[C@@H](C)Cn2ccc(-c3ccc(C#N)c(Cl)c3)n2)[nH]n1 (stereo not given in full) [DAROLUTAMIDE] | – | – | – | – | – | – | – | 223 (≈ 89 µg/mL) | Stable | – | – | –
4 | CC(O)c1cc(C(=O)N[C@@H](C)Cn2ccc(-c3ccc(C#N)c(Cl)c3)n2)n[nH]1 (stereo not given in full) [DAROLUTAMIDE] | 1.65 | – | > 30 | > 30 | – | > 30 | – | – | – | inactive | – | –
5 | C[C@@H](Cn1ccc(-c2ccc(C#N)c(Cl)c2)n1)Nc1cccnc1 | 0.43 | > 30 | 21.6 | > 30 | Active | > 30 | – | – | – | – | – | –
6 | CC(Cn1ccc(-c2ccc(C#N)c(Cl)c2)n1)C(=O)Nc1cccc(C(C)O)c1 (racemic) | 4.15 | > 30 | – | > 30 | Active | – | – | – | – | – | – | –
7 | CNC(=O)c1ccc(N2C(=S)N(c3ccc(C#N)c(C(F)(F)F)c3)C(=O)C2(C)C)cc1F [ENZALUTAMIDE] | 0.19 | – | > 30 | > 30 | – | – | – | – | – | inactive | 50 | 43
